{
  "source": "ChEMBL document CHEMBL2062496",
  "about": "“Identification of a sirtuin 3 inhibitor that displays selectivity over sirtuin 1 and 2” (Eur J Med Chem, 2012)",
  "key": {"SK-MEL-28": {"tested_on": "SK-MEL-28", "assay": "Reduction in ATP level in human SK-MEL-28 cells at 100 uM maintained in Locke's solution after 24 hrs by luciferase-based assay in absence of GF and glucose", "type": "functional, cell-based", "outline": "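SK-MEL-28 cells were grown 24 h in Locke's saline lacking glucose and serum, with or without 100 µM compound; antimycin was the positive control. Cellular ATP was released with a somatic-cell releasing reagent, then luciferase/luciferin assay mix was added and bioluminescence read. Mean ± S.E.M. of 10–14 replicates from 3 separate experiments.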"}, "HL-60(TB)": {"tested_on": "HL-60(TB)", "assay": "Growth inhibition of human HL-60(TB) cells assessed as cell growth at 10 uM after 48 hrs by MTT assay", "type": "functional", "conditions": "HL-60, 48 h, read-out: GI"}, "HeLa": {"tested_on": "HeLa", "assay": "Cytotoxicity against human HeLa cells assessed as cell death after 48 hrs"}, "MDA-MB-468": {"tested_on": "MDA-MB-468", "assay": "Growth of human MDA-MB-468 cells assessed as cell growth at 10 uM after 48 hrs by MTT assay", "conditions": "MDA-MB-468, 48 h"}, "PC-3": {"tested_on": "PC-3", "assay": "Growth inhibition of human PC3 cells assessed as cell growth at 10 uM after 48 hrs by MTT assay; values are per cent of control", "conditions": "PC-3, 48 h"}, "M14": {"tested_on": "M14", "assay": "Growth inhibition of human M14 cells assessed as cell growth at 10 uM after 48 hrs by MTT assay; values are per cent of control", "conditions": "M14, 48 h"}, "KM12": {"tested_on": "KM12", "assay": "Growth inhibition of human KM12 cells assessed as cell growth at 10 uM after 48 hrs by MTT assay; values are per cent of control", "conditions": "KM12, 48 h"}, "U-251": {"tested_on": "U-251", "assay": "Growth inhibition of human U251 cells assessed as cell growth at 10 uM after 48 hrs by MTT assay; values are per cent of control", "conditions": "U-251, 48 h"}, "A498": {"tested_on": "A498", "assay": "Growth inhibition of human A498 cells assessed as cell growth at 10 uM after 48 hrs by MTT assay; values are per cent of control", "conditions": "A498, 48 h"}, "TK-10": {"tested_on": "TK-10", "assay": "Growth inhibition of human TK10 cells assessed as cell growth at 10 uM after 48 hrs by MTT assay; values are per cent of control", "conditions": "TK-10, 48 h"}, "T47D": {"tested_on": "T47D", "assay": "Growth inhibition of human T47D cells assessed as cell growth at 10 uM after 48 hrs by MTT assay; values are per cent of control"}, "SF-268": {"tested_on": "SF-268", "assay": "Growth inhibition of human SF268 cells assessed as cell growth at 10 uM after 48 hrs by MTT assay; values are per cent of control", "conditions": "SF-268, 48 h"}, "786-0": {"tested_on": "786-0", "assay": "Growth inhibition of human 786-0 cells assessed as cell growth at 10 uM after 48 hrs by MTT assay; values are per cent of control", "conditions": "786-0, 48 h"}, "UACC-62": {"tested_on": "UACC-62", "assay": "Growth inhibition of human UACC62 cells assessed as cell growth at 10 uM after 48 hrs by MTT assay; values are per cent of control", "conditions": "UACC-62, 48 h"}, "IGROV-1": {"tested_on": "IGROV-1", "assay": "Growth inhibition of human IGROV1 cells assessed as cell growth at 10 uM after 48 hrs by MTT assay; values are per cent of control", "conditions": "IGROV-1, 48 h"}, "OVCAR-8": {"tested_on": "OVCAR-8", "assay": "Growth inhibition of human OVCAR8 cells assessed as cell growth at 10 uM after 48 hrs by MTT assay; values are per cent of control", "conditions": "OVCAR-8, 48 h"}, "RXF 393": {"tested_on": "RXF 393", "assay": "Growth inhibition of human RXF393 cells assessed as cell growth at 10 uM after 48 hrs by MTT assay; values are per cent of control", "conditions": "RXF 393, 48 h"}, "COLO 205": {"tested_on": "COLO 205", "assay": "Growth inhibition of human COLO205 cells assessed as cell growth at 10 uM after 48 hrs by MTT assay; values are per cent of control", "conditions": "COLO 205, 48 h"}, "LOX IMVI": {"tested_on": "LOX IMVI", "assay": "Growth inhibition of human LOXIMVI cells assessed as cell growth at 10 uM after 48 hrs by MTT assay; values are per cent of control"}, "UACC-257": {"tested_on": "UACC-257", "assay": "Growth inhibition of human UACC257 cells assessed as cell growth at 10 uM after 48 hrs by MTT assay; values are per cent of control", "conditions": "UACC-257, 48 h"}, "[1]": {"assay": "Growth inhibition of human Hs 578T cells assessed as cell growth at 10 uM after 48 hrs by MTT assay; values are per cent of control"}, "NCI-H522": {"tested_on": "NCI-H522", "assay": "Growth inhibition of human NCI-H522 cells assessed as cell growth at 10 uM after 48 hrs by MTT assay; values are per cent of control", "conditions": "NCI-H522, 48 h"}, "MDA-MB-231": {"tested_on": "MDA-MB-231", "assay": "Growth inhibition of human MDA-MB-231 cells assessed as cell growth at 10 uM after 48 hrs by MTT assay; values are per cent of control", "conditions": "MDA-MB-231, 48 h"}, "[2]": {"assay": "Growth inhibition of human NCI-ADR-RES cells assessed as cell growth at 10 uM after 48 hrs by MTT assay; values are per cent of control"}},
  "note": "Calls of active or inactive are those of the source. The rule behind the calls is not given here.",
  "data": [
    {"smiles": "c1cncc(-c2cnn[nH]2)c1", "values": [
      {"measurement": "Activity", "setting": "SK-MEL-28", "value": "Active"},
      {"measurement": "inhibition of growth at 10 µM", "setting": "HL-60(TB)", "value": 92.9, "unit": "%"},
      {"measurement": "IC50", "setting": "HeLa", "value": 4.7, "unit": "µM"},
      {"measurement": "growth, % of control at 10 µM", "setting": "MDA-MB-468", "value": 104, "unit": "%"},
      {"measurement": "growth, % of control at 10 µM", "setting": "PC-3", "value": 88.5, "unit": "%"},
      {"measurement": "growth, % of control at 10 µM", "setting": "M14", "value": 72.5, "unit": "%"},
      {"measurement": "growth, % of control at 10 µM", "setting": "KM12", "value": 116, "unit": "%"},
      {"measurement": "growth, % of control at 10 µM", "setting": "U-251", "value": 111, "unit": "%"},
      {"measurement": "growth, % of control at 10 µM", "setting": "A498", "value": 105, "unit": "%"},
      {"measurement": "growth, % of control at 10 µM", "setting": "TK-10", "value": 103, "unit": "%"},
      {"measurement": "growth, % of control at 10 µM", "setting": "T47D", "value": 102, "unit": "%"},
      {"measurement": "growth, % of control at 10 µM", "setting": "SF-268", "value": 113, "unit": "%"},
      {"measurement": "growth, % of control at 10 µM", "setting": "786-0", "value": 104, "unit": "%"},
      {"measurement": "growth, % of control at 10 µM", "setting": "UACC-62", "value": 90.7, "unit": "%"},
      {"measurement": "growth, % of control at 10 µM", "setting": "IGROV-1", "value": 113, "unit": "%"},
      {"measurement": "growth, % of control at 10 µM", "setting": "OVCAR-8", "value": 49.8, "unit": "%"},
      {"measurement": "growth, % of control at 10 µM", "setting": "RXF 393", "value": 98.6, "unit": "%"},
      {"measurement": "growth, % of control at 10 µM", "setting": "COLO 205", "value": 23.8, "unit": "%"},
      {"measurement": "growth, % of control at 10 µM", "setting": "LOX IMVI", "value": 102, "unit": "%"},
      {"measurement": "growth, % of control at 10 µM", "setting": "UACC-257", "value": 90.3, "unit": "%"},
      {"measurement": "growth, % of control at 10 µM", "setting": "[1]", "value": 118, "unit": "%"},
      {"measurement": "growth, % of control at 10 µM", "setting": "NCI-H522", "value": 101, "unit": "%"},
      {"measurement": "growth, % of control at 10 µM", "setting": "MDA-MB-231", "value": 103, "unit": "%"},
      {"measurement": "growth, % of control at 10 µM", "setting": "[2]", "value": 71.3, "unit": "%"}
    ]}
  ]
}
